Activity calls are given as the source filed them. No cut-off for these calls is given here.
How the values were obtained:
[1] = target: T1, Sodium channel protein type 8 subunit alpha (Homo sapiens, UniProt Q9UQD0); assay: Inhibition of human Nav1.6 expressed in HEK293 cells assessed as change in membrane potential using MP-red voltage sensitive dye at 10 uM; type: cell-based
In short: (§1)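 Human Nav isoforms stably expressed in HEK293 cells with β1 subunit (Nav1.8 without β subunit), with tetrodotoxin sensitivity checked. Membrane potential change read with MP-red voltage-sensitive dye kit. Single-concentration screen at 10 µM gives percent inhibition as mean of duplicates, or an IC50 in µM where determined. Compounds come from 1 or 10 mM DMSO stocks diluted in assay buffer.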

[2] = target: Sodium channel protein type 2 subunit alpha (Homo sapiens) (UniProt Q99250); assay: Use-dependent inhibition of human Nav1.2 expressed in HEK293 cells at 50 uM using double-pulse protocol by patch clamp technique; type: cell-based
In short: (§2)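 Human Nav1.2 or Nav1.6 in HEK293 cells, automated patch clamp at room temperature with 5 min exposure. Holding potential -80 mV, prepulse -120 mV, then P1 to 0 mV for 200 ms, 200 ms at -80 mV, and P2 to 0 mV for 20 ms, repeated at 0.1 Hz. Use-dependent inhibition I = (1 − P2T/P1T) × P1C/P2C × 100; mean of duplicates.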

[3] = target: T1, Sodium channel protein type 8 subunit alpha; assay: Use-dependent inhibition of human Nav1.6 expressed in HEK293 cells at 10 uM using double-pulse protocol by patch clamp technique; type: cell-based; in short: as §2
[4] = target: Sodium channel protein type 2 subunit alpha (Homo sapiens) (UniProt Q99250); assay: Use-dependent inhibition of human Nav1.2 expressed in HEK293 cells at 10 uM using double-pulse protocol by patch clamp technique; type: cell-based; in short: as §2
[5] = target: Sodium channel protein type 9 subunit alpha (Homo sapiens) (UniProt Q15858); assay: Inhibition of human Nav1.7 expressed in HEK293 cells assessed as change in membrane potential using MP-red voltage sensitive dye at 10 uM; type: cell-based; in short: as §1
Sequence of Sodium channel protein type 9 subunit alpha (Homo sapiens) (Q15858 whole entry, looked up): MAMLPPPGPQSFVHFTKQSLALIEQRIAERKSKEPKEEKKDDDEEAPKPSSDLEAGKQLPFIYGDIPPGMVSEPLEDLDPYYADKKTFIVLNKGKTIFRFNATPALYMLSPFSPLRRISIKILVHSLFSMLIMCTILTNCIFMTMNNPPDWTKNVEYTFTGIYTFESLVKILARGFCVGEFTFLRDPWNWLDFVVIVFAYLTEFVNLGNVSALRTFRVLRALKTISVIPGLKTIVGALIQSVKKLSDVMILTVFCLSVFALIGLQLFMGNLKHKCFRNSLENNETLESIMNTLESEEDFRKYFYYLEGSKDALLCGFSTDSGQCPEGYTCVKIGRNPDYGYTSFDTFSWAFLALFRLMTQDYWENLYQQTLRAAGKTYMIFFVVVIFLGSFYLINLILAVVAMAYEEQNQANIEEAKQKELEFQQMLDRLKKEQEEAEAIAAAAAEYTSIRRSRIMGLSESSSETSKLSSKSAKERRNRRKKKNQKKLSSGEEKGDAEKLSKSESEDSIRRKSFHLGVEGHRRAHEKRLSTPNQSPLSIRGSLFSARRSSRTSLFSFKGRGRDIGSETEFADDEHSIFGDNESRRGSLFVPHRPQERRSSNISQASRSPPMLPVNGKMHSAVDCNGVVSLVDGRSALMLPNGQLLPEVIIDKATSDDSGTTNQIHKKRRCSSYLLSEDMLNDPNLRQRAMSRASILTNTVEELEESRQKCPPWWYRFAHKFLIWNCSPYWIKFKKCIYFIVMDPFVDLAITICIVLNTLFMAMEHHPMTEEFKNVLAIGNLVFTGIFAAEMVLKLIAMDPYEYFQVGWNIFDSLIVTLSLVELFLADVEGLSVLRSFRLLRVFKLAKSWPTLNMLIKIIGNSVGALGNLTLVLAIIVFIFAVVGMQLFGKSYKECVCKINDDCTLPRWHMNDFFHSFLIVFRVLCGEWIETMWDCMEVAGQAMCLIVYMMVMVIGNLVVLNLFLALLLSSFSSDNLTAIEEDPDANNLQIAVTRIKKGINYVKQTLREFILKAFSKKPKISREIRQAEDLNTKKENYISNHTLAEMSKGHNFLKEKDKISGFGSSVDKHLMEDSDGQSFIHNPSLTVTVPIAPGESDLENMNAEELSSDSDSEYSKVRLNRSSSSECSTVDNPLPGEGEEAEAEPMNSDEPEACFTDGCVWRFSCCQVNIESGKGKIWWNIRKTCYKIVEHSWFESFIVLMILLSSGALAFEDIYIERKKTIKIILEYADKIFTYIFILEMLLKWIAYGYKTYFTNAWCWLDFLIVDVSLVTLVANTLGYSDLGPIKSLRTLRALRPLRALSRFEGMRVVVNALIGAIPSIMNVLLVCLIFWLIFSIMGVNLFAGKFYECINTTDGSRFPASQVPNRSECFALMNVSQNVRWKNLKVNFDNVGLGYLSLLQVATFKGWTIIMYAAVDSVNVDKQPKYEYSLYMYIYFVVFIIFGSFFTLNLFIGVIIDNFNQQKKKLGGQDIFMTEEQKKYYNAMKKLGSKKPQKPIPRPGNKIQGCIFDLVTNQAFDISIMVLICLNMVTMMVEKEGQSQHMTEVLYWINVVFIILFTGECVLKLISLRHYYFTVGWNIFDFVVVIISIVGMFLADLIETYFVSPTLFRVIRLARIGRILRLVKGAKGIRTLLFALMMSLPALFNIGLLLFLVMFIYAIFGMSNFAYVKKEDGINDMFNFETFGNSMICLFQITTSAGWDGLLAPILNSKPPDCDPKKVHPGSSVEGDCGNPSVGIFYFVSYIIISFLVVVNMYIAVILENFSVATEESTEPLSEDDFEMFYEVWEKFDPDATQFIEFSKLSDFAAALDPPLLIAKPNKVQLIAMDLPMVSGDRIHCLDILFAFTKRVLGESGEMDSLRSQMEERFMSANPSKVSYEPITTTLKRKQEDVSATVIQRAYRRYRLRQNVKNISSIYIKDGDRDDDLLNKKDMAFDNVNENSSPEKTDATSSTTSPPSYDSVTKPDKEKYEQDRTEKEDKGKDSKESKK

[6] = target: T1, Sodium channel protein type 8 subunit alpha; assay: Inhibition of human Nav1.6 expressed in HEK293 cells assessed as change in membrane potential at 10 uM by patch clamp technique; type: cell-based
In short: (§3)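 Automated parallel whole-cell patch clamp at room temperature on human Nav1.2 or Nav1.6 in HEK293 cells. Each exposure lasts 5 min, at 10 and 50 µM (lamotrigine on Nav1.2 at 30 and 100 µM), with two to four cells per concentration. Peak current inhibition is given as percent, mean of duplicate experiments (n = 2) unless noted otherwise.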

[7] = target: T1, Sodium channel protein type 8 subunit alpha; assay: Use-dependent inhibition of human Nav1.6 expressed in HEK293 cells at 50 uM using double-pulse protocol by patch clamp technique; type: cell-based; in short: as §2
[8] = target: T1, Sodium channel protein type 8 subunit alpha; assay: Inhibition of human Nav1.6 expressed in HEK293 cells assessed as change in membrane potential at 50 uM by patch clamp technique; type: cell-based; in short: as §3
[9] = target: Sodium channel protein type 2 subunit alpha (Homo sapiens) (UniProt Q99250); assay: Inhibition of human Nav1.2 expressed in HEK293 cells assessed as change in membrane potential at 50 uM by patch clamp technique; type: cell-based; in short: as §3
[10] = target: Sodium channel protein type 2 subunit alpha (Homo sapiens) (UniProt Q99250); assay: Inhibition of human Nav1.2 expressed in HEK293 cells assessed as change in membrane potential at 10 uM by patch clamp technique; type: cell-based; in short: as §3
[11] = target: Nav1.5 (sodium channel protein type 5 subunit alpha) (Homo sapiens, UniProt Q14524); assay: Inhibition of human Nav1.5 expressed in HEK293 cells assessed as change in membrane potential using MP-red voltage sensitive dye at 10 uM; type: cell-based; conditions: HEK293 cells expressing human Nav1.5; in short: as §1
[12] = target: Sodium channel protein type 1 subunit alpha (Homo sapiens) (UniProt P35498); assay: Inhibition of human Nav1.1 expressed in HEK293 cells assessed as change in membrane potential using MP-red voltage sensitive dye at 10 uM; type: cell-based; in short: as §1
[13] = target: Sodium channel protein type 10 subunit alpha (Homo sapiens) (UniProt Q9Y5Y9); assay: Inhibition of human Nav1.8 expressed in HEK293 cells assessed as change in membrane potential using MP-red voltage sensitive dye at 10 uM; type: cell-based; in short: as §1
Hippocampus [14] = assay: Neuroprotective activity in Wistar rat hippocampal slices assessed as ATP concentration at 30 uM relative to tetrodotoxin; type: functional
[15] = target: Sodium channel protein type 4 subunit alpha (Homo sapiens) (UniProt P35499); assay: Inhibition of human Nav1.4 expressed in HEK293 cells assessed as change in membrane potential using MP-red voltage sensitive dye at 10 uM; type: cell-based; in short: as §1
Sequence of Sodium channel protein type 4 subunit alpha (Homo sapiens) (P35499 whole entry, looked up): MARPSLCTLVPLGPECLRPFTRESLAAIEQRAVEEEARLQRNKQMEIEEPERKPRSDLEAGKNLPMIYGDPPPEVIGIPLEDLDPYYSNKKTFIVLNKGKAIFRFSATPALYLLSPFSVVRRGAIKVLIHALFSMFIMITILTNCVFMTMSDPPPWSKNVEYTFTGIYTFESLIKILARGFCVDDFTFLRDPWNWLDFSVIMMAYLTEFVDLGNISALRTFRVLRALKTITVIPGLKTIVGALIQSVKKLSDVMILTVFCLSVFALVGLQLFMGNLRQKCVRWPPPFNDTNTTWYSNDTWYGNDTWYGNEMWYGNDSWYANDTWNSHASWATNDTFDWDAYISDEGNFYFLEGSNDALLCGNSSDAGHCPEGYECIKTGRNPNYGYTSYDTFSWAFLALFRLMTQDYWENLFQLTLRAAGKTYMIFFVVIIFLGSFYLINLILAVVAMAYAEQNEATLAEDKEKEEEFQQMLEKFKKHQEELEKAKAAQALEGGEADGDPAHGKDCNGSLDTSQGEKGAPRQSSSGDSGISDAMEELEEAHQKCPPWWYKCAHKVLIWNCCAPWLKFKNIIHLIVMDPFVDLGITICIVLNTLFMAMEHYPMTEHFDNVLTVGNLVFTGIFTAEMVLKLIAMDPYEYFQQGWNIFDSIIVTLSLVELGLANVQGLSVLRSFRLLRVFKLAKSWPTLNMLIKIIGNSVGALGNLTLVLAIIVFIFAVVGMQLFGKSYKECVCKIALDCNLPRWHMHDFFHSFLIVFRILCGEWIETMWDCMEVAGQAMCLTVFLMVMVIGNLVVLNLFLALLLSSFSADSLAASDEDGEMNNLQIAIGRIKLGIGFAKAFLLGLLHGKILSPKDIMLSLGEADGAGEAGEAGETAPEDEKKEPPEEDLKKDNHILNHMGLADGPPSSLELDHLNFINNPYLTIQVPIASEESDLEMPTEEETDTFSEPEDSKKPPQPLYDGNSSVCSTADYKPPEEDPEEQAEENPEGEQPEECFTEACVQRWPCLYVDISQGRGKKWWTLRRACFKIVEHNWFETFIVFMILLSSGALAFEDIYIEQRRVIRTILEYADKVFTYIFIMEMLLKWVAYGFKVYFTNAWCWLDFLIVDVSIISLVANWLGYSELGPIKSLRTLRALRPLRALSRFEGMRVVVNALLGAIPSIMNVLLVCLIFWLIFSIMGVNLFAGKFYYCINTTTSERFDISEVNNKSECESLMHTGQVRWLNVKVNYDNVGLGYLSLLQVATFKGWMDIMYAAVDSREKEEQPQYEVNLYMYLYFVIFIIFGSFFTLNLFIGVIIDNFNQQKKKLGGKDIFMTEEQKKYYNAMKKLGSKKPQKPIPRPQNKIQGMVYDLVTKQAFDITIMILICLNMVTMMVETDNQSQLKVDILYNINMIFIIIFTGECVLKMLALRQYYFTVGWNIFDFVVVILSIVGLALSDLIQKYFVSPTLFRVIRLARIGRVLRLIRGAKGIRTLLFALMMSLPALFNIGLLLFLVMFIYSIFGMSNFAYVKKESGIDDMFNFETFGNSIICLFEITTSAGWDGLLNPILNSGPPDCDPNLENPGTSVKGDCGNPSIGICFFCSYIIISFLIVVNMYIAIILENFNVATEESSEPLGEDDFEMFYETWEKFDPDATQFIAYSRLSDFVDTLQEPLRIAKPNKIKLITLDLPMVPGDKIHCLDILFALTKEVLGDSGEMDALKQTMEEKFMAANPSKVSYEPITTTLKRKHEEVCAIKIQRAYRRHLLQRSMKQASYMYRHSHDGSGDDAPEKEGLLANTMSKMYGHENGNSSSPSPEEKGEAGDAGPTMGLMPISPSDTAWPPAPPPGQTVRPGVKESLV

[16] = target: Sodium channel protein type 3 subunit alpha (Homo sapiens) (UniProt Q9NY46); assay: Inhibition of human Nav1.3 expressed in HEK293 cells assessed as change in membrane potential using MP-red voltage sensitive dye at 10 uM; type: cell-based; in short: as §1
[17] = Displacement of [3H]BW202W92 from voltage-gated sodium channel in Wistar rat forebrain synaptosomes by liquid scintillation counting; type: subcellular, Brain
[18] = Inhibition of voltage-gated sodium channel in Wistar rat forebrain synaptosomes assessed as inhibition of [14C]guanidium ion flux; type: subcellular, Brain
Hippocampus [19] = assay: Neuroprotective activity in Wistar rat hippocampal slices assessed as ATP concentration at 50 uM relative to tetrodotoxin; type: functional
Cytochrome P450 2D6 = Cytochrome P450 2D6 (Homo sapiens, UniProt P10635); assay: Inhibition of human recombinant CYP2D6; type: ADME
Sequence of Cytochrome P450 2D6 (P10635 whole entry): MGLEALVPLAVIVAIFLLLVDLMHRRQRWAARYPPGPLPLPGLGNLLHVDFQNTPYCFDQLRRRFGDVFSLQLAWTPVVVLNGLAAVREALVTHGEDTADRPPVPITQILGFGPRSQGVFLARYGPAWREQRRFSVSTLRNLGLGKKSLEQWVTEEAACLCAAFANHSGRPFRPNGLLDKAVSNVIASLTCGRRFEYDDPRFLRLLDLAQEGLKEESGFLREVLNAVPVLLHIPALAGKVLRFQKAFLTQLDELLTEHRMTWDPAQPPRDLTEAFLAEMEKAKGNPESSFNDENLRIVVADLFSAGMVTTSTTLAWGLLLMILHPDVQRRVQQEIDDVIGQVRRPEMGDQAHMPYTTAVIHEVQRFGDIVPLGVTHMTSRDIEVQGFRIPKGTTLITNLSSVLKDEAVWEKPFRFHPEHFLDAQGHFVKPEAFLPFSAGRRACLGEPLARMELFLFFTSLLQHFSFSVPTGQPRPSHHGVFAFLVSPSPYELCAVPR

Cytochrome P450 1A2 = target: T2, Cytochrome P450 1A2 (Homo sapiens, UniProt P05177); assay: Inhibition of human recombinant CYP1A2; type: ADME
T2 sequence (P05177 whole entry): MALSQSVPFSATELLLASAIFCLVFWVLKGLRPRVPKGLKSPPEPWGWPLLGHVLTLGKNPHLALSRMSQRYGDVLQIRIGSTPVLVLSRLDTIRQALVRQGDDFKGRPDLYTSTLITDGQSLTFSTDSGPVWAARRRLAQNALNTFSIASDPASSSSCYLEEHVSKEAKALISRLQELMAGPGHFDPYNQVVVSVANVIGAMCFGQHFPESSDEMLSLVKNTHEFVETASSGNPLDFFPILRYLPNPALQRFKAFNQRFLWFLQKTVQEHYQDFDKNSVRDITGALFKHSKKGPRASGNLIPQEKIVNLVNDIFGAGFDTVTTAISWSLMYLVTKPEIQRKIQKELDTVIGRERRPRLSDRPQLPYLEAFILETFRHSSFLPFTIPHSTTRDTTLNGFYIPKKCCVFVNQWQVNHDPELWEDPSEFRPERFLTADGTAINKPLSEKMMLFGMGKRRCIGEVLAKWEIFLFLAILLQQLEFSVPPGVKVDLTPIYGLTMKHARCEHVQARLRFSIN

Rattus norvegicus [20] = organism: Rattus norvegicus; assay: Use-dependent inhibition of voltage-gated sodium channel in Sprague-Dawley rat hippocampal neurons at 30 uM using 20 Hz train of 20 voltage steps from -90 mV with duration of 3.5 ms by voltage clamp technique; type: tissue-based; conditions: Hippocampus
In short: (§4)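 Whole-cell voltage clamp of dissociated P14-16 Sprague-Dawley rat hippocampal neurons, with compound at 30 µM. A 20 Hz train of 20 voltage steps from -90 mV, each step 3.5 ms or 20 ms, and cumulative depression of peak sodium current during the train compared with control.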

Rattus norvegicus [21] = organism: Rattus norvegicus; assay: Voltage-dependent inhibition of voltage-gated sodium channel in Sprague-Dawley rat hippocampal neurons at 30 uM at an initial membrane potential of -90 mV by voltage clamp technique; type: tissue-based; set-up: scale not given: the % may be the effect or the level left; conditions: Hippocampus
[22] = target: T1, Sodium channel protein type 8 subunit alpha; assay: Inhibition of human Nav1.6 expressed in HEK293 cells assessed as change in membrane potential using MP-red voltage sensitive dye; type: cell-based; in short: as §1
Rattus norvegicus [23] = organism: Rattus norvegicus; assay: Inhibition of […] state of voltage-gated sodium channel in Sprague-Dawley rat hippocampal neurons at 30 uM using 300 ms conditioning voltage step to 0 mV followed by 15 ms period at -90 mV by paired pulse protocol; type: tissue-based; conditions: Hippocampus
In short: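 Paired-pulse protocol on dissociated P14-16 Sprague-Dawley rat hippocampal neurons, compound at 30 µM. A 300 ms conditioning step to 0 mV (P1), 15 ms at -90 mV, then a 10 ms test step to 0 mV (P2). Tonic inhibition at P1 compared with inhibition at P2 after slow inactivation develops.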

[24] = target: T1, Sodium channel protein type 8 subunit alpha; assay: Inhibition of Nav1.6 using 20 Hz train of 20 voltage steps from -90 mV with duration of 3.5 ms at 30 uM by paired pulse protocol
Rattus norvegicus [25] = organism: Rattus norvegicus; assay: Use-dependent inhibition of voltage-gated sodium channel in Sprague-Dawley rat hippocampal neurons at 30 uM using 20 Hz train of 20 voltage steps from -90 mV with duration of 20 ms by voltage clamp technique; type: tissue-based; conditions: Hippocampus; in short: as §4
Rattus norvegicus [26] = organism: Rattus norvegicus; assay: Voltage-dependent inhibition of voltage-gated sodium channel in Sprague-Dawley rat hippocampal neurons at 30 uM at an initial membrane potential of -70 mV by voltage clamp technique; type: tissue-based; set-up: scale not given: the % may be the effect or the level left; conditions: Hippocampus
Hippocampus [27] = assay: Neuroprotective activity in Wistar rat hippocampal slices assessed as ATP concentration at 3 uM relative to tetrodotoxin; type: functional
[28] = target: Sodium channel protein type 2 subunit alpha (Homo sapiens) (UniProt Q99250); conditions: HEK293, 100 uM
[29] = target: Sodium channel protein type 2 subunit alpha (Homo sapiens) (UniProt Q99250); conditions: HEK293, 100 uM; remark: listed apart in the source
[30] = target: Sodium channel protein type 2 subunit alpha (Homo sapiens) (UniProt Q99250); conditions: HEK293, 30 uM
[31] = target: Sodium channel protein type 2 subunit alpha (Homo sapiens) (UniProt Q99250); conditions: HEK293, 30 uM; remark: listed apart in the source

| Structure (SMILES) | inhibition [1] [%] | inhibition [2] [%] | inhibition [3] [%] | inhibition [4] [%] | inhibition [5] [%] | inhibition [6] [%] | inhibition [7] [%] | inhibition [8] [%] | inhibition [9] [%] | inhibition [10] [%] | inhibition at 10 µM [11] [%] | inhibition [12] [%] | inhibition [13] [%] | inhibition [15] [%] | inhibition [16] [%] | IC50 [17] [µM] | IC50 [18] [µM] | Activity (Hippocampus [19]) [%] | IC50 (Cytochrome P450 2D6) [µM] | IC50 (Cytochrome P450 1A2) [µM] | other results |
| --- | --- | --- | --- | --- | --- | --- | --- | --- | --- | --- | --- | --- | --- | --- | --- | --- | --- | --- | --- | --- | --- |
| CN1CCN(c2ncc(-c3cc(Cl)cc(Cl)c3Cl)c(N)n2)CC1 [SIPATRIGINE] | 70 | 84.6 | 37 | 40.1 | 67 | 10.4 | 63.2 | 43.4 | 75.2 | 21.6 | 97 | 55 | 76 | 97 | 61 |  |  |  |  |  | Activity (Hippocampus [14]): 57% |
| NCc1noc(-c2c3ccccc3nn2Cc2cccc(Cl)c2)n1 |  |  |  |  |  |  |  |  |  |  |  |  |  |  |  | 110 | 24 | 17 |  |  |  |
| CC(=O)Nc1ccc(Cn2nc(-c3nc(CNC(=O)OC(C)(C)C)no3)c3ccccc32)cc1 |  |  |  |  |  |  |  |  |  |  |  |  |  |  |  |  | 15 | 47 | 13 | 5.92 |  |
| NCc1noc(-c2c3ccccc3nn2Cc2ccccc2)n1 |  | 70.8 | 29 | 35.8 | 92 | 10.2 | 65.8 | 31.5 | 33.8 | 13 | 81 | 51 | 84 | 98 | 78 | 6.7 | 44.2 | 63 | > 10 | 0.315 | Activity (Rattus norvegicus [20]): Active; Activity (Rattus norvegicus [21]): 10%; IC50 [22]: 1.03 µM; Activity (Rattus norvegicus [23]): Active; Activity [24]: Active; Activity (Rattus norvegicus [25]): Active; Activity (Rattus norvegicus [26]): 60% |
| Nc1nc(N)c(-c2cc(Cl)cc(Cl)c2Cl)c(CF)n1 | 37 | 88.5 | 81.4 | 43.4 | 44 | 2.3 | 97.3 | 62.7 | 75.2 | 0.7 | 39 | 56 | 86 | 98 | 100 | 0.04 | 2.6 |  |  |  | Activity (Hippocampus [27]): 93% |
| Nc1nnc(-c2cccc(Cl)c2Cl)c(N)n1 [LAMOTRIGINE] | 23 |  |  |  | 45 |  |  |  |  |  | 40 | 44 | 46 | 21 | 22 | 2.6 | 219 |  |  |  | inhibition [28]: 18.1%; inhibition [29]: 17%; inhibition [30]: 4.1%; inhibition [31]: 7.9%; Activity (Hippocampus [14]): 33% |
| CC(C)(C)OC(=O)NCc1noc(-c2n[nH]c3ccccc23)n1 |  |  |  |  |  |  |  |  |  |  |  |  |  |  |  |  | 96 | 0 | > 10 | 0.79 |  |
| NCc1noc(-c2nn(Cc3ccccc3)c3ccccc23)n1 |  | 14.7 | 1.1 | 1.9 | 59 | 9.5 | 18.7 | 40.9 | 10.8 | 6.6 | 48 | 48 | 90 | 97 | 79 | 3.3 | 17.5 | 99 | 0.09 | 0.009 | IC50 [22]: 0.66 µM; Activity (Rattus norvegicus [23]): Active |

From ChEMBL document CHEMBL1138611, “Oxadiazolylindazole sodium channel modulators are neuroprotective toward hippocampal neurones” (J Med Chem, 2009)
